CHRM4 antagonist: antagonists of human muscarinic M4 receptor (CHRM4); inhibition, % at 3 µM; hit rate 0.73% among 360,000; CHO-hM4 cells, ACh EC80, Fluo-8 calcium fluorescence; P08173;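 active = inhibition above its plate's cutoff, the mean inhibition of sample wells plus 3 SD, cut at about 27% in these data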
Target sequence (P08173 whole entry, looked up): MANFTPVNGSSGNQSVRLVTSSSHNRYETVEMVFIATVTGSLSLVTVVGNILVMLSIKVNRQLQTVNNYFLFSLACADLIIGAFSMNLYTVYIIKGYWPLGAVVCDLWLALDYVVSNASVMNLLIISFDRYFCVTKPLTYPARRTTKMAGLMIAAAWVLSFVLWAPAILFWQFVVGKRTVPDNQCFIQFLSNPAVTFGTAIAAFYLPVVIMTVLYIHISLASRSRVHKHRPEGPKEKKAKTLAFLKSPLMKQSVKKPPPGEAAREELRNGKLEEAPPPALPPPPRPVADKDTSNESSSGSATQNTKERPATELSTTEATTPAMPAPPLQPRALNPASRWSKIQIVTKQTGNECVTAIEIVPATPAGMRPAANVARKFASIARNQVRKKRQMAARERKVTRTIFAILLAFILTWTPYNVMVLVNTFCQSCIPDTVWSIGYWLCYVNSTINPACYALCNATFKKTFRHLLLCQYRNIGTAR
M5 PAM: potentiates acetylcholine response at human M5 receptor. P08912. CHO-K1 hM5, Fluo-8 calcium, ACh EC20 PAM; 0% = ACh EC20, 100% = ACh EC100. activation, % at 3 µM. hit rate 0.3% among 360,000;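 active = activation above the run cutoff, the mean activation of all test compounds plus 3 SD, cut at about 18% in these data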
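Assay system – human M5 receptor in CHO-K1 cells · Read-out – % activation, ACh-normalized · Technique – Fluo-8 calcium fluorescence · Dosing – single-point, 3 µM nominal · Incubation – Fluo-8 loading 80 min at 37 °C plus 30 min room temperature · Repeats – singlicate, one well per test compound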
M4 ag: CHRM4 agonism in calcium assay | AID 624127 | CHO-K1 hM4/Gqi5, Fluo-8 calcium fluorescence; vehicle 0%, full acetylcholine response 100% | activation, % at 3 µM | P08173 | hit rate 0.14% among 360,000;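 active = activation above the run mean over all test wells plus 3 SD, cut at about 32% in these data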;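 note: peak over basal fluorescence ratio per well then scaled between controls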
CHRM5 agonist: CHRM5 agonism in calcium assay. AID 624037. P08912. hit rate 0.19% among 360,000. activation, % at 3 µM. CHO-K1 hM5 cells, Fluo-8 calcium fluorescence; 0% DMSO wells, 100% maximal acetylcholine response;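 active = activation above the run's mean over test compounds plus 3 SD, cut at about 23% in these data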;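 note: signal is peak over basal fluorescence ratio across the kinetic read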
CHRM4 PAM: potentiates acetylcholine response at human M4 receptor; AID 624126; activation, % at 3 µM; hit rate 0.4% among 360,000; CHO-K1 hM4/Gqi5, Fluo-8 calcium fluorescence, ACh EC20; 0% = ACh EC20, 100% = maximal ACh;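 active = activation above its plate's cutoff, the mean activation of sample wells plus 3 SD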
M5 antag: antagonists of human muscarinic M5 receptor (CHRM5) | CHO-hM5 cells, Fluo-8 calcium fluorescence, ACh EC80 | inhibition, % at 3 µM | hit rate 0.59% among 360,000 | AID 624040;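 active = inhibition above a per-plate cutoff, the mean of that plate's test compounds plus 3 SD, cut at about 27% in these data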
Numbers stand for hits; n = inactive. Shown are actives, neighbours in structure and some others; about 1.9% of the full set was active somewhere.

SMILES	CHRM4 antagonist	M5 PAM	M4 ag	CHRM5 agonist	CHRM4 PAM	M5 antag
COc1cccc(NC(=O)Nc2ccc(C)c(Cl)c2)c1	n	n	n	n	n	33
COc1ccc(OC)c(NC(=O)C2(C)CCN2C(=O)CCC2CCCC2)c1 (stereo unspecified)	n	n	n	n	n	n
CSc1ncccc1C(=O)NC(C)CCc1ccccc1 (stereo unspecified)	n	n	n	n	n	n
COC(=O)[C@]12CCCCC=C1N(CCc1ccc(OC)c(OC)c1)C(=O)[C@H](CC(=O)NCc1cccc(C(F)(F)F)c1)C2	n	n	n	n	n	n
CCOc1ccc(NS(=O)(=O)c2ccc(C(=O)NCc3ccccn3)cc2)cc1	n	n	n	32	n	n
COc1ccc(N2CCN(C(=O)C3(S(=O)(=O)c4ccc(C)cc4)CC3)CC2)cc1	n	23	n	n	n	n
COC(=O)NNS(=O)(=O)c1ccc(C)cc1	n	n	n	n	n	n
COc1cccc(Nc2nc(C(N)Cc3ccc(Cl)cc3)cs2)n1 (stereo unspecified)	n	n	47.5	49.3	n	n
CC1(C(=O)NS(=O)(=O)c2ccccc2)CCN1C(=O)Cc1cc(F)ccc1F (stereo unspecified)	n	n	n	n	n	n
Cn1ccnc1C(OC(=O)c1ccc(Cl)cc1)C(F)(F)F (stereo unspecified)	n	n	n	n	n	n
CCC1CCCCN1CCCNC(=O)CSc1nc2nc(C)c(Cc3ccccc3)c(C)n2n1 (stereo unspecified)	n	n	n	n	n	n
O=C(Nc1ccc([N+](=O)[O-])cc1)Nc1nc(-c2ccc(Cl)s2)cs1	n	n	n	n	n	31
CCOC(=O)c1sc(=NC(=O)c2ccc(S(=O)(=O)N(C)c3ccccc3)cc2)n(C)c1C	n	n	n	n	27.3	n
Cc1cccc2cc(CN(CC3CCCO3)C(=O)NC3CCCCC3)c(=O)[nH]c12 (stereo unspecified)	n	n	n	n	n	n
COc1ccc(-n2nnnc2C(c2cccc3ccccc23)N2CCN(C/C=C/c3ccccc3)CC2)cc1 (stereo unspecified)	n	n	n	n	n	n
CC1=C(C)/C(=N\OS(=O)(=O)c2ccccc2)C=CC1=O	67	n	n	n	n	30
CNS(=O)(=O)c1ccc(NC(=O)C2c3ccccc3Oc3ccccc32)cc1	n	n	n	n	n	n
CCN(CC(=O)Nc1c(F)cccc1F)C(=O)c1n[nH]c2ccccc12	n	n	n	n	n	n
Cn1c(=O)c(NCCc2ccccc2)c2c3c(cccc31)C(=O)c1ccccc1-2	76	n	151	93	n	74
O=c1/c(=C/c2ccccc2)sc2nnc(-c3cccs3)n12	n	19	n	n	n	n
c1ccc(Sc2ccccc2CN2CCCC2)cc1	39	n	n	n	n	74
Cc1ccccc1SCC(=O)OCC(=O)Nc1sccc1C(N)=O	31	n	n	n	n	40
Cc1occc1C(=O)NNC(=O)Nc1ccc(F)cc1F	n	n	n	n	n	n
Cc1ccc(NC(=O)CN(C)C(=O)c2ccc(NS(=O)(=O)c3cccc([N+](=O)[O-])c3)cc2)cc1	n	n	n	n	n	n
CC(C)(C)C(=O)Nc1ccc(N2CCCC2)cc1	44	n	n	n	n	n
SMILES	CHRM4 antagonist	M5 PAM	M4 ag	CHRM5 agonist	CHRM4 PAM	M5 antag
CC(Sc1nnc(-c2cccs2)n1-c1ccccc1)C(=O)NCc1ccco1 (stereo unspecified)	n	n	n	n	n	n
COc1ccc(-c2cc(C(=O)N3CCCCCC3)c3ccccc3n2)c(OC)c1	n	n	n	n	n	n
CCCCN(C)CCN1C(=O)C2C(C(=O)Nc3cccc(OC)c3)C3C=CC2(O3)C1C(=O)NC1CCCCC1C (stereo unspecified)	n	n	n	n	n	n
COC(=O)[C@]12CCCCC=C1N(Cc1ccc(Cl)cc1Cl)C(=O)[C@H](CC(=O)N1CCOCC1)C2	n	n	n	n	n	n
Cc1cccc(-n2c(-c3ccncc3)n[nH]c2=S)c1	n	n	n	n	17	n
O=C(COC(=O)c1cc([N+](=O)[O-])ccc1NCCO)Nc1ccc2c(c1)OCO2	n	n	n	n	n	n
O=C(Nc1ccc2c(c1)OCO2)Nc1ccc(Br)cn1	n	n	n	n	41.3	n
CC(=O)Nc1nc(-c2ccc([N+](=O)[O-])cc2)cs1	n	n	n	n	n	n
